Reference: article PMC7193547 (Environmental Science & Technology, 2018)
Like-named read-outs stand apart in the source and are kept apart here.

Assays:
[1] = format: physicochemical; details: not told
single bacterial cell = test system: single bacterial cell
Procedure, shortened: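 Calculated rather than measured: the liposome-derived Papp was scaled to a single cell using an estimated cell surface area of ≈3 μm² and membrane thickness δ (one 4 nm membrane for Gram-positive, two 4 nm membranes for Gram-negative), giving a concentration-gradient-dependent influx.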

Ochrobactrum sp. FrEM = experiment: Biodegradation of glyphosate by Ochrobactrum sp. FrEM; format: cell-based; details: after 4.5 days, OD600 ≈ 0.8, 30 °C, pH 7
[2] = test system: active glyphosate transporter; details: cited from earlier work

O=C(O)CNCP(=O)(O)O [glyphosate, N-(phopshomethyl)glycine]
Papp at 20 mM ([1]; pH 4.1): 420 ×10⁻⁶ cm/s | Papp at 20 mM ([1]; pH 7): 37 ×10⁻⁶ cm/s | calculated maximum membrane permeation rate (dnout/dt)cell-perm-max (single bacterial cell; glyphosate concentration of 1 μM): −6.5 × 10^–22 mol·s^–1·cell^–1 | calculated maximum membrane permeation rate (dnout/dt)cell-perm-max (single bacterial cell; pH 7, 0.12 mM glyphosate, compared with Ochrobactrum sp. FrEM): −7.5 × 10^–20 mol·s^–1·cell^–1 | calculated maximum membrane permeation rate (dnout/dt)cell-perm-max (single bacterial cell; pH 7, 3 mM glyphosate, [Sin] = 0, compared with Achromobacter sp. MPS 12A): −1.9 × 10^–18 mol·s^–1·cell^–1 | maximum permeation rate higher than degradation rate (single bacterial cell; pH 7, 3 mM, versus degradation rate of Achromobacter sp. MPS 12A): 2 orders of magnitude | maximum glyphosate degradation rate (dn/dt)deg-cell (Ochrobactrum sp. FrEM): −1.7 × 10^–21 mol·s^–1·cell^–1 | uptake rate of active glyphosate transporter (dnout/dt)cell-transport [2]: −1.8 × 10^–21 mol·s^–1·cell^–1 | Km ([2]; read-out: affinity constant KM for glyphosate uptake): 125 µM
